Bioassay records (PubChem)
Rce1 inhib – blocks yeast Ras-converting enzyme | Q03530 | yeast membranes, quenched prenylated peptide cleavage fluorescence | actives 0.27% (n = 290,000) | AID 2563 | calls only;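 active = fall in fluorescence gain of 50% or more versus controls, with final raw signal at or below 3038400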;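 also: plate controls were neutral control wells for no effect and wells lacking membranes for full effect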
Target sequence (Q03530 whole entry, looked up): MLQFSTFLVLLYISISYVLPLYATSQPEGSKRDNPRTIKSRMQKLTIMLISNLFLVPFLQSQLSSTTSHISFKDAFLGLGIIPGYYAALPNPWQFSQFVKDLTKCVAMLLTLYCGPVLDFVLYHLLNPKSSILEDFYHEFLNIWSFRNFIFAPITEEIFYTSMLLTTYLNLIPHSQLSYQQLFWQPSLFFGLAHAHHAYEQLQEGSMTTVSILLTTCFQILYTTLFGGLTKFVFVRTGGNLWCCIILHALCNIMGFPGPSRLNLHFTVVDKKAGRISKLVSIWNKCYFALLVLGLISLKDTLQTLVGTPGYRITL
UCH37 inh – blocks the human deubiquitinase UCH37. inhibition, % (no concentration beside the values). purified proteasome/UCH37, Ub-AMC cleavage fluorescence. actives 0.33% (n = 330,000);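 active = mean inhibition over replicate wells above about 20%, limit read from the data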;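 also: 0% = compound-free wells with enzyme and 100% = wells lacking proteasome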
Target sequence (Q9Y5K5 whole entry, looked up): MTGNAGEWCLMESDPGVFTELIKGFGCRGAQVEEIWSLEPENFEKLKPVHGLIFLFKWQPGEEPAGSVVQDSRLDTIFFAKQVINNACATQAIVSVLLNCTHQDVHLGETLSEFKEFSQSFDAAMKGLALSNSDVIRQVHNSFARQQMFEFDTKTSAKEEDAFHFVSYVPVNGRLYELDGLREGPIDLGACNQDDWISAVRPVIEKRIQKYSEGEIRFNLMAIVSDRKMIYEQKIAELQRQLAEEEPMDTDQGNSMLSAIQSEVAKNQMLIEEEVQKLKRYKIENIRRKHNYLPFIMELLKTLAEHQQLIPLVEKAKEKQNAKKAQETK
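System: Proteasome-associated human UCH37 deubiquitinase; Input: 0.15 nM proteasome in added enzyme buffer; Also added: Ub-AMC substrate from 1 µM stock; Incubation: 30 min compound-proteasome preincubation then 25 min substrate reaction, room temperature; Detection: fluorescence, ex 355 nm, em 460 nm; Read-out: % inhibition of Ub-AMC cleavage fluorescence; Benchmarks: no-proteasome and no-compound wells.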
PG9 Ab binder – PG9 antibody binding by small molecule. actives 0.43% (n = 360,000). inhibition, % at 6.7 µM. TR-FRET gp120-PG9 antibody binding; in the data active = inhibition above about 8.5%
beta cell repl – MIN6 beta-cell proliferation induction | proliferation, % at 10 µM | actives 0.29% (n = 330,000) | MIN6 cells proliferation, ATPlite luminescence, 48 h; cells starved in 0.2% serum; 100% = growth in 10% serum | AID 2380;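 active = compounds whose signal lies at least 3.5 SD above the mean of all wells on their plate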;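 also: 0% = DMSO-treated cells in low-serum medium and 100% = 10% serum control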
Yeast superoxide – yeast age-related superoxide inhibition as caloric restriction mimetic; S. cerevisiae aged cells, superoxide DHE fluorescence; hits give low values; superoxide response (% of plate mean), % at 10 µM; actives 0.18% (n = 330,000); AID 2690;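 active = superoxide response under a set limit, about three screen SD below normal, cut at about 65% in these data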;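 also: yeast aged for seven days with compound at 30 °C before DHE staining; 100% = average MFI of all compound-treated wells on the plate with controls excluded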
Rev-erbA mod – Rev-erb alpha (human) modulation; P20393; Rev-erbα–FITC-DNA binding, fluorescence polarization, 90 min; activity, % at 10 µM; actives 0.79% (n = 370,000);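 active = activity above about 14%, limit read from the data; passing the limit was not always enough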;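 also: 0% = DMSO wells with 35 nM protein and 100% = DMSO wells with 750 nM protein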
NR1D1 mod conf – confirmation of modulators of human Rev-erb alpha DNA binding; shares compounds with Rev-erbA mod; Rev-erb alpha FITC-DNA binding, fluorescence polarization, 90 min; activation, % at 25 µM; actives 61% (n = 3,000); AID 1259319;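 active = activation at or above a set limit, or at least 3 SD above the negative control mean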;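 also: 0% = 35 nM protein with DMSO and 100% = 750 nM protein high control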
RORg DNA counter – counter-screen for Rev-erb alpha modulators: RORgamma DNA binding | IC50, µM | purified RORgamma protein-FITC-DNA binding, fluorescence polarization | AID 1259320 | shares compounds with Rev-erbA mod | actives 8% (n = 910);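 active = Compounds whose fitted half-maximal concentration for disrupting protein-DNA binding is below 10 micromolar; the record names Rev-erb in its text, so the target is in doubt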
Active calls of the source: *; i = inactive; / = no result shown. An excerpt weighted towards active compounds, which were near 1.9% of everything screened.

SMILES	Rce1 inhib	UCH37 inh	PG9 Ab binder	beta cell repl	Yeast superoxide	Rev-erbA mod	NR1D1 mod conf	others
Cc1cc2cc3c(cc2nc1SCc1ccccn1)OCCO3	i	4	-3	0	119	44*	17*
Clc1ccc(-c2nn3c(-c4ccccc4)nnc3s2)cc1	i	-3	3	0	94	24*	15
COc1cc(C(=O)NCc2cccnc2)ccc1OCC(=O)Nc1cccc(C(F)(F)F)c1	i	1	0	-6	132	18*	7
CCOC(=O)c1ccccc1NC(=O)Cn1cnc2c(cnn2-c2ccc(OC)cc2)c1=O	/	-19	-1	1	85	22*	9
Fc1ccc(NC(=S)NN=Cc2ccc(F)c(F)c2)cc1	/	0	/	/	/	/	/
COCCn1c(C)cc(C=NNC(=O)c2cccnc2)c1C	/	9	/	/	/	/	/
Cn1c(=O)[nH]c(=O)c2c1nc1n2CCN1Cc1ccccc1	i	1	0	1	82	-7	/
Clc1ccc(-c2ccnc(-n3cccc3)n2)s1	i	3	2	-3	94	18*	-1
O=C(NN=Cc1ccccc1O)c1ccncc1	/	1	/	/	/	/	/
O=c1c2ccccc2nc2sc(Nc3cccc(Cl)c3)nn12	/	1	7	-2	87	127*	88*	RORg DNA counter=>40
Nc1nc(-c2ccccc2)c(N=Nc2ccccc2Cl)s1	i	14	-2	-3	120	30*	27*
O=C(NCc1ccco1)c1ccc(Cn2c(=O)c3sccc3n(Cc3cccc(F)c3)c2=O)cc1	i	6	-1	-7	103	34*	37*	RORg DNA counter=>40
O=C(CSc1nnc(SCc2ccc(Cl)cc2)s1)NN=Cc1c[nH]c2ccccc12	/	8	/	/	/	/	/
CCCCCCOC(=O)C1=C(C)NC(=O)NC1c1ccc2c(c1)OCO2 (stereo not given)	i	5	-4	-2	96	17*	14
CCOC(=O)N1CCC(n2c(SCC(=O)c3ccccc3)nc3ccsc3c2=O)CC1	i	3	-2	-3	108	37*	55*	RORg DNA counter=i
O=C(c1ccc([N+](=O)[O-])cc1)N1CCC(Cc2ccccc2)CC1	i	3	0	0	96	-4	/
Clc1cc(Br)ccc1OCCOCCN1CCCC1	i	2	2	-2	93	2	/
Cc1cc2oc(=O)cc(-c3ccccc3)c2c(C)c1-c1ccc(O)cc1	/	3	-1	/	96	17*	2
O=C(CN1CCCCC1)NN=Cc1ccc(Cl)cc1Cl	/	3	/	/	/	/	/
CCOc1c(OC(C)=O)ccc(/C=C/c2ccc3cccc(OC(C)=O)c3n2)c1[N+](=O)[O-]	i	2	/	-7	84	4	/
CCOC(=O)C1CCN(c2c(-c3ccccc3)c3cc(Cl)ccc3[nH]c2=O)CC1	i	-30	-1	-3	90	37*	8
O=[N+]([O-])c1ccc(Nc2ccccc2O)c2nonc12	i	11	-17	-4	107	32*	20*
NC(Cc1ccc([N+](=O)[O-])cc1)=NOC(=O)c1ccc2ccccc2c1	/	-1	/	/	/	/	/
Cc1ccc2nc(C)cc(C(=O)NN=Cc3ccncc3)c2c1	/	3	/	/	/	/	/
OC(c1ccccc1)c1nc(-c2ccc(F)c(Cl)c2)cs1 (stereo not given)	/	/	0	/	/	16*	-1
SMILES	Rce1 inhib	UCH37 inh	PG9 Ab binder	beta cell repl	Yeast superoxide	Rev-erbA mod	NR1D1 mod conf	others
O=C1C2C3C=CC(C4CC34)C2C(=O)N1N=Cc1ccc(-c2ccccc2[N+](=O)[O-])o1 (stereo not given)	/	6	/	/	/	/	/
Cc1ccsc1C=NNC(=O)CNC(=O)c1ccc(S(=O)(=O)N(C)C)cc1	/	4	/	/	/	/	/
FC(F)(F)c1nc2ccccc2nc1NN=Cc1c(Cl)cccc1Cl	/	3	/	/	/	/	/
O=C(NN=Cc1ccncc1)NC12CC3CC(CC(C3)C1)C2	/	2	/	/	/	/	/
O=C(O)CSc1c2ccccc2cc2ccccc12	i	-82	-1	-4	117	41*	38*	RORg DNA counter=>40
NS(=O)(=O)c1ccc(CCNC(=O)c2cc3ccccc3s2)cc1	i	1	-1	-3	113	23*	6
Cc1[nH]c2ccccc2c1SCC(=O)O	i	5	-1	-2	104	-6	/
C(=Nn1cnnc1)c1ccc2c(c1)OCCO2	/	-6	/	/	/	/	/
COc1ccc(CCNC(=O)CC(C)=NNC(=O)C2CCCCC2)cc1OC	/	4	/	/	/	/	/
COc1ccccc1C(=O)CN1C(=O)NC2(CCCc3ccccc32)C1=O (stereo not given)	/	3	2	-3	88	-7	/
Cc1ccc(-c2nc(NC(=O)CSc3cc(C)c4ccccc4n3)ns2)cc1	i	6	0	-1	99	499*	61*	RORg DNA counter=>40
CC(=NNC(=O)c1ccco1)c1ccc(-c2ccccc2)cc1	/	3	/	/	/	/	/
CC(C)C[C@H](NC(=O)c1nc[nH]c1C(=O)N1CCN(c2ccccc2)CC1)C(=O)OCc1ccccc1	i	4	-1	-8	97	3	/
COc1cccc(-c2nc(CS(=O)(=O)CC(=O)NCCCc3ccccc3)c(C)o2)c1	i	1	4	0	99	60*	37*	RORg DNA counter=>40
CC(C)NCC(O)COCCOc1ccc(C(C)(C)C)cc1 (stereo not given)	i	-1	0	-1	94	0	/
N=C1C(c2nc3ccccc3s2)=C(O)CN1C1CCCCC1	i	1	-2	-6	83	20*	11
N#C/C(=C/C1=C(N2CCOCC2)C(=C/c2ccc(Cl)cc2)/CC1)C(=O)Nc1ccccc1F	/	12	-1	/	/	27*	5
CSc1nnc(N2C(=O)C(O)=C(C(=O)c3ccco3)C2c2cccc(Cl)c2)s1 (stereo not given)	i	5	0	/	109	31*	29*	RORg DNA counter=>40
Cc1nc(C)c(-c2ccc(SCC(=O)Nc3cccc(Cl)c3C)nn2)s1	i	5	-2	0	86	16*	-4
COC(=O)CCC(=O)c1oc2ccc(Cl)cc2c1NC(=O)CCCN1C(=O)c2ccccc2C1=O	i	2	1	-1	91	41*	28*
